Data reported in ChEMBL document CHEMBL1149310, “A screening library for peptide activated G-protein coupled receptors. 1. The test set” (J Med Chem, 2004).

Biological target: Melanin-concentrating hormone receptor 1 (Rattus norvegicus, UniProt P97639)
Test: Binding affinity to rat MCH1 receptor
Method in brief: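 Membranes from mammalian cells stably transfected with rat MCH1 receptor, prepared by nitrogen cavitation (900 psi, ice, 30 min) and differential centrifugation (800g, then 38 000g). Radioligand competition at equilibrium in 50 mM HEPES pH 7.0, 10 mM MgCl2, 2 mM EGTA. Hits were taken to 12-point dose-response curves to derive Ki. Bound and free were separated by filtration over PEI-treated GF-C filters and counted by scintillation.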

Melanin-concentrating hormone receptor 1, sequence (P97639 whole entry): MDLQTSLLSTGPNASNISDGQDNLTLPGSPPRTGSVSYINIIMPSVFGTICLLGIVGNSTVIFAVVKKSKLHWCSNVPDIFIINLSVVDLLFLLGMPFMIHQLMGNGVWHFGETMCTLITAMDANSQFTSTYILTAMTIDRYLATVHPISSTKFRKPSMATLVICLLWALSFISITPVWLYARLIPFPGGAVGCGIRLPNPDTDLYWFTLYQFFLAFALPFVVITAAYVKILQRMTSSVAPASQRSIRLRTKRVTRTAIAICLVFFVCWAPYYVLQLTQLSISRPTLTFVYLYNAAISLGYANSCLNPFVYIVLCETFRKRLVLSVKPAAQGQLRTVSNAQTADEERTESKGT

Ki	SMILES
510 nM	O=C(Cc1ccc(Oc2ccccc2)cc1)NC1CCN(Cc2ccc(Cl)c(Cl)c2)C1 (centres undefined)
> 10000 nM	O=C(CCCc1ccccc1)NC[C@@H]1CCCN1CCc1ccccc1
9800 nM	O=C(Cc1csc2ccccc12)NC[C@H]1CCCN1Cc1ccc(Cl)c(Cl)c1
1700 nM	Clc1ccc(-c2ccc(CNC3CCN(CC(c4ccccc4)c4ccccc4)C3)o2)cc1 (centres undefined)
360 nM	O=C(Cc1csc2ccccc12)NC1CCN(Cc2ccc(Cl)c(Cl)c2)C1 (centres undefined)
> 10000 nM	O=C(Cc1ccccc1)NC1CCN(Cc2ccccc2)C1 (centres undefined)
2 nM	COCC1=C(C(=O)OC)[C@H](c2ccc(F)c(F)c2)N(C(=O)NCCCN2CCC(c3cccc(NC(C)=O)c3)CC2)C(=O)N1 [SNAP-7941]
> 10000 nM	O=C(CCc1ccccc1)NC1CCN(Cc2ccc(Cl)c(Cl)c2)C1 (centres undefined)
3100 nM	O=C(CCCc1ccccc1)NC[C@H]1CCCN1CCc1ccccc1
980 nM	O=C(Cc1ccccc1)NC1CCN(Cc2ccc(Cl)c(Cl)c2)C1 (centres undefined)
5000 nM	CC(CCN1CCC(NCc2ccc(-c3ccc(Cl)cc3)o2)C1)CC(C)(C)C (centres undefined)
6000 nM	O=C(Cc1csc2ccccc12)NC[C@@H]1CCCN1Cc1ccc(Cl)c(Cl)c1
630 nM	O=C(Cc1ccc2c(c1)OCO2)NC1CCN(Cc2ccc(Cl)c(Cl)c2)C1 (centres undefined)

SMILES	Ki
O=C(Cc1ccccc1)NC1CCN(CCc2ccccc2)C1 (centres undefined)	> 10000 nM
